Shown are actives, neighbours in structure and some others; about 1.8% of the full set was active somewhere.
DDE Tn6 FP inh: inhibitors of Tn6 peptide binding to fibrin DD(E), primary screen, biochemical, fluorescence polarization, human fibrin, Tn6 probe | Fibrinogen beta chain (Homo sapiens), P02675 | AID 720509, 2013 | inhibition, % at 8.3 µM | 370,000 compounds, 0.21% hits | Fibrin DD(E) TRITC-Tn6 fluorescence polarization displacement;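 active means inhibition above a per-campaign cutoff: mean of compounds within control limits plus 3 SD, cut at about 15% in these data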;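 further: 0% = median of all compound wells on the plate and 100% = blocking peptide control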
Tn7 DDE FP: inhibitors of Tn7 peptide binding to fibrin DD(E), primary screen, biochemical, fluorescence polarization, human fibrin, Tn7 probe; AID 720508, 2013; FP displacement of FITC-Tn7 peptide from fibrin DD(E); 0% = median of compound wells per plate; 370,000 compounds, 0.13% hits; Fibrinogen beta chain (Homo sapiens), P02675; inhibition, % at 8.3 µM;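 active means inhibition above the mean of compounds falling within the control limits plus 3 SD of them, cut at about 14% in these data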;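 further: 0% = plate median of compound wells and 100% = 10 µM Aha-Tn7 peptide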
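Assay system: Fibrin-DD(E) protein isolated from polymerized human fibrin clots; read-out basis: percent inhibition; medium: Tris/NaCl/CaCl2 buffer, pH 7.8; signal: FP measurement; incubation: 10 min plus 3 h, room temperature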
CAL PDZ FP-1: CAL PDZ peptide-binding inhibitors, primary screen, biochemical, fluorescence polarization, Cer-tagged CAL PDZ, HTS | Golgi-associated PDZ and coiled-coil motif-containing protein (Homo sapiens), Q9HD26 | purified CAL PDZ, TMR-peptide fluorescence polarization, 1 h | inhibition, % at 20 µM | 330,000 compounds, 0.02% hits;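 active means highest replicate inhibition of at least 40%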;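 further: plate controls were DMSO neutral control wells for no effect and unlabeled competitor peptide control wells for full effect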
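material = purified tagged CAL PDZ domain construct (CerCALP) | buffer or medium = sodium phosphate/NaCl buffer pH 7.4 with TCEP, IgG, Thesit | reagent = TMR-labelled reporter peptide T*-PRC34 bound in PDZ groove | incubation = 1 h room-temperature incubation prior to read | measured by = fluorescence polarization (mP) | evaluation = percent inhibition from loss of millipolarization | control set = unlabelled peptide and DMSO controls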
GRK2 inh: compounds blocking aptamer binding on GRK2 – biochemical, human GRK2, bead flow cytometry, HTS, primary screen; FAM-aptamer displacement from GRK2; inhibition of aptamer binding, % at 10 µM; Beta-adrenergic receptor kinase 1 (Homo sapiens), P25098; 330,000 compounds, 0.59% hits;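 active means inhibition of aptamer binding above 40%, roughly 3 SD of noise, on plates passing a quality check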;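 further: median bead fluorescence of bound FAM aptamer so fluorescent compounds give negative values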
Target sequence (P25098 whole entry, looked up): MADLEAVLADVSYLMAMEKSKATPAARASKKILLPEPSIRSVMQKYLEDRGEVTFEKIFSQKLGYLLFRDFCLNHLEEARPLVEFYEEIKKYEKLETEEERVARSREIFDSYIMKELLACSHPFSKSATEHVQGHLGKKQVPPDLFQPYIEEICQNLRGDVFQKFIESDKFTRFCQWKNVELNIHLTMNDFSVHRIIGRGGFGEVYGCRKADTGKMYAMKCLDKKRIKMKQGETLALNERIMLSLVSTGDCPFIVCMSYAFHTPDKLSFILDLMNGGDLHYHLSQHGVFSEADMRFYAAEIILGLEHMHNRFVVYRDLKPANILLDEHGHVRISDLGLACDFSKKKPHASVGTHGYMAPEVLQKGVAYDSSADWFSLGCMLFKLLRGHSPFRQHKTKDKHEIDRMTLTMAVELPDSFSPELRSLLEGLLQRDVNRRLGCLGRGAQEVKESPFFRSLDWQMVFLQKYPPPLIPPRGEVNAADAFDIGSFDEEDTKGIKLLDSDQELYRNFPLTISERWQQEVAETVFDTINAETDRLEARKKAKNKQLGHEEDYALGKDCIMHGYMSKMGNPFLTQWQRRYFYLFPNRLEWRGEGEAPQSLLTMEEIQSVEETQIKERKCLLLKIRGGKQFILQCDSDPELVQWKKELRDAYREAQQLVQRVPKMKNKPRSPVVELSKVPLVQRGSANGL
CAL PDZ FP-2: untagged CAL PDZ binding inhibitors, primary screen, biochemical, fluorescence polarization, HTS; Golgi-associated PDZ and coiled-coil motif-containing protein (Homo sapiens), Q9HD26; purified CAL PDZ, TMR-peptide fluorescence polarization, 1 h; inhibition, % at 24.9 µM; 300,000 compounds, 0.92% hits; AID 602252, 2012;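 active means mean inhibition of at least 30% with at least half of replicates also reaching 30%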;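 further: 0% = DMSO neutral control and 100% = excess unlabeled competitor peptide PRC23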
ARNT-TACC3 inh: disruptors of ARNT/TACC3 protein interaction, primary screen, biochemical, AlphaScreen, single concentration. 390,000 compounds, 0.66% hits. AlphaScreen His-ARNT PAS-B/GST-TACC3 binding, luminescence; TACC3 fragment carries E629A point mutation. inhibition, % at 9.99 µM;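 active means mean inhibition of replicates at least 50% and at least half of replicates each reaching 50%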;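 further: 0% = complete ARNT plus TACC3 wells and 100% = ARNT alone without TACC3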
GRK2 CP1: GRK2 aptamer-displacing inhibitors, retest, confirmation, biochemical, cherry pick 1, bead flow cytometry; shares compounds with GRK2 inh; bead-bound GRK2, FAM-aptamer displacement; aptamer displacement, % at 10 µM; 2,000 compounds, 4% hits;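 active means aptamer displacement above 40%, near three times the noise of non-fluorescent compounds, on plates passing quality checks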;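 further: negative values mostly reflect intrinsic compound fluorescence rather than true enhancement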
Aptamer quench: fluorescent aptamer quenching in GRK2 counter-screen dose response; shares compounds with GRK2 inh; Fluorescent RNA aptamer beads, flow cytometry; hits give high values; fluorescence change (kMESF span), kMESF (test concentration not listed); 110 tested, under 10 active; AID 504521;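 active means compounds whose bead fluorescence drops by more than 37 kMESF across the dose range, marking them as dye quenchers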
FAM quench CP1: quenches fluorescent RNA aptamer, GRK2 hit artifact; shares compounds with GRK2 inh; Carboxyfluorescein RNA aptamer on beads, flow cytometry quenching; hits give low values; fluorescence response (% of DMSO), % at 10 µM; 2,000 tested, under 10 active; AID 504580;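 active means compounds that quench the bead-bound fluorescent RNA probe, cutting fluorescence to under half of the solvent control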;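 further: counterscreen run without GRK2 so only probe quenching by compound is measured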
Active calls of the source: *; . = not tested or not shown.

SMILES	DDE Tn6 FP inh	Tn7 DDE FP	CAL PDZ FP-1	GRK2 inh	CAL PDZ FP-2	ARNT-TACC3 inh	GRK2 CP1	FAM quench CP1	others
COc1ccc(N2C(=O)C(CN3CCN(C)CC3)C2c2ccccc2)cc1 (stereo not drawn)	2	-1	-1	0	.	-2	.	.
O=Cc1cccc(OC(=O)/C=C/c2ccco2)c1	-9	-4	-1	62*	-5	9	5	97
C[C@@H](N)C(=O)NC[C@H]1O[C@@H](n2cnc3c(N)ncnc32)[C@H](O)[C@@H]1O	.	.	1	0	0	1	.	.
COc1ccc(S(=O)(=O)NCC(c2ccc(F)cc2)N2CCN(C)CC2)cc1 (stereo not drawn)	-1	-1	-1	76*	4	.	46*	100	Aptamer quench=0.2
Cc1ccc(-c2cnc3ccccc3n2)cc1C	-6	-4	-2	0	-7	-10	2	101
CC(=O)Nc1ccc(N(C)C)cc1[N+](=O)[O-]	2	-10	1	41*	1	3	79*	100	Aptamer quench=-1.5
COc1ccc(CN([C@H](C)CO)S(=O)(=O)N(Cc2ccccc2)[C@H](CO)C(C)C)cc1	2	0	-1	46*	-2	1	-3	96
Cc1cc(NC(=O)c2cc(-c3ccccc3)on2)no1	-1	6	-1	1	0	-4	.	.
COC(=O)C[C@@H]1CC[C@H]2[C@@H](COc3ccc(NC(=O)NC(C)C)cc3C(=O)N2C)O1	1	0	.	.	.	2	.	.
CCOc1ccccc1N(C(=O)Cn1nnnc1-c1ccc(C)o1)C(CC)C(=O)NC(C)(C)C (stereo not drawn)	4	7	0	97*	0	-3	-1	102
COc1cc2c(cc1OC)C(C)N(S(=O)(=O)c1ccc(C)cc1)CC2 (stereo not drawn)	1	-2	-1	49*	.	0	-10	94
Cc1cccn2c(=O)c3cc(C(=O)NCCN4CCOCC4)c(=N)n(CCN4CCOCC4)c3nc12	8	1	-2	41*	2	-7	-1	97
CC(=O)C1=C(C)OC(N)=C(C#N)C1c1cc2cccc(C)c2nc1Cl (stereo not drawn)	-5	-8	0	0	-4	-3	.	.
Cc1ccc(CC2(O)CC(C)N(C)CC2C)c(C)c1 (stereo not drawn)	-5	-2	0	56*	3	17	-1	104
C[C@@H]1CN([C@@H](C)CO)C(=O)c2cc(-c3ccc(F)cc3)cnc2O[C@H]1CN(C)C(=O)CN(C)C	.	.	.	.	.	1	.	.
C=CCNC(=O)C(=O)NCC1CCCN1CC (stereo not drawn)	4	-3	-1	3	-4	1	.	.
C[C@@H]1CN([C@H](C)CO)C(=O)c2cc(NS(=O)(=O)c3ccccc3)ccc2O[C@@H]1CN(C)C(=O)NC1CCCCC1	.	.	.	.	.	-3	.	.
CCc1ccc(NC(=O)COC(=O)/C=C/c2ccco2)cc1	0	-8	0	70*	-3	-2	19	97
COc1ccc2c(c1)c(=O)oc1cc(OCC(=O)N3CCC(C)CC3)ccc12	.	.	0	47*	.	-10	1	100

Screening data as filed in PubChem BioAssay.
